ChEMBL document CHEMBL1121898, “Potential antiestrogens. Synthesis and evaluation of mammary tumor inhibiting activity of 1,2-dialkyl-1,2-bis(3'-hydroxyphenyl)ethanes” (1981)
Values belong to the molecule of their own block, whether it stands above or below them. Active and inactive are the calls of the source.

Assays:
Rattus norvegicus [1] = organism: Rattus norvegicus; assay: Percent change in DMBA-induced hormone-dependent mammary carcinoma tumor area in ovariectomised rats after 28 days; format: functional
Summary of the method: (§1)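 DMBA-induced, hormone-dependent mammary adenocarcinoma in SD rats, with ovariectomy as the treatment. Rats bearing at least one tumor >140 mm² were placed in groups of ten. Tumors were counted at the start and as new tumors. Responses were scored as complete remission, partial remission (≥50% size reduction), no change or progression, with % change in tumor area and body weight.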

Rattus norvegicus [2] = organism: Rattus norvegicus; assay: Percent unchanged tumor size of DMBA-induced hormone-dependent mammary carcinoma tumors in ovarectiemised rats; format: functional; summary of the method: as §1
[3] = molecular target: T1, Estrogen receptor (Mus musculus) (UniProt O08537+P19785); assay: Estrogenic activity in uterotrophic test in mice at 9 ug; format: functional
T1 sequence (O08537 whole entry, looked up): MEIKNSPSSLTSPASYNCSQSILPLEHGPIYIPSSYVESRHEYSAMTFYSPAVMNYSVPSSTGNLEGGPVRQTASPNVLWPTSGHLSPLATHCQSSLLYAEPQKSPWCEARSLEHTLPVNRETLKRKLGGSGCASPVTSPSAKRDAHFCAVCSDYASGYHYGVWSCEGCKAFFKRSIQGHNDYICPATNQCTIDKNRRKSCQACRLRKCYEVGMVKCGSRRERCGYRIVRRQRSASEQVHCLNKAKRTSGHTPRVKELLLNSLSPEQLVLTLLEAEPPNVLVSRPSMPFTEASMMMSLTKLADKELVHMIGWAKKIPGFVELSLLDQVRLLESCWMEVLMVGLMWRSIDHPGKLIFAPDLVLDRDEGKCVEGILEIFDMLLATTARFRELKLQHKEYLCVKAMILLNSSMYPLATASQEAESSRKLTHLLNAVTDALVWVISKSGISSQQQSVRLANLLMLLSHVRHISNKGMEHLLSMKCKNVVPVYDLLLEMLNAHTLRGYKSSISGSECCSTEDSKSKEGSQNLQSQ
T1 sequence (P19785 whole entry, looked up): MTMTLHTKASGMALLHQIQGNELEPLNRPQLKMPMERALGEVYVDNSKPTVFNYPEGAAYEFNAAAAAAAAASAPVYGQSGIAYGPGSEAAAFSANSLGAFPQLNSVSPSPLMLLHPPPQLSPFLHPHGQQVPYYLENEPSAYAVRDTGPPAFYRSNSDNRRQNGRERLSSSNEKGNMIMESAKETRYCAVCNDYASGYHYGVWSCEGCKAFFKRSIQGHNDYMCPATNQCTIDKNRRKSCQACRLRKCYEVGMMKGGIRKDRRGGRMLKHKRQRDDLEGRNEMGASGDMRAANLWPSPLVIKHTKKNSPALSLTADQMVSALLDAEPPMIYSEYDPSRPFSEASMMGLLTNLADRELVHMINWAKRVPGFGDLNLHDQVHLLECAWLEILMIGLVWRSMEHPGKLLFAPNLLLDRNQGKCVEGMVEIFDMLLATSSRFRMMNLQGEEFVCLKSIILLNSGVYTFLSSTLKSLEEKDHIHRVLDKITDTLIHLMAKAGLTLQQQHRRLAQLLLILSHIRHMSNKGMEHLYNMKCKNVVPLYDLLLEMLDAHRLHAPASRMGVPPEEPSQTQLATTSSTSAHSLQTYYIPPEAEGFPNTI
Summary of the method: (§2)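 Immature (20-day-old) female NMRI mice, 14.5 ± 1.2 g, randomized into groups of 10. Given the test compound sc daily for 3 days in 0.1 mL olive oil. Uteri removed 24 h after the last injection; uterine weight taken as the read-out, means ± SD. Dose in μg.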

Rattus norvegicus [4] = organism: Rattus norvegicus; assay: Percent unchanged tumor size of DMBA-induced hormone-dependent mammary carcinoma tumors in rats at 4.5 mg; format: functional
Rattus norvegicus [5] = organism: Rattus norvegicus; assay: Percent change in DMBA-induced hormone-dependent mammary carcinoma tumor area at 2.25 mg after 28 days; format: functional
Summary of the method: (§3)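 DMBA-induced, hormone-dependent mammary adenocarcinoma in SD rats. Rats bearing at least one tumor >140 mm² were placed in groups of ten. Compound was given sc as a single dose (mg/kg) daily Monday–Thursday and a double dose on Friday. Tumors were counted at the start and as new tumors; responses were scored as complete remission (not palpable), partial remission (≥50% reduction), no change or progression. Tumor area and body weight were recorded as % change.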

Rattus norvegicus [6] = organism: Rattus norvegicus; assay: Complete remission of DMBA-induced hormone-dependent mammary carcinoma tumors in rats at 2.25 mg; format: functional
Summary of the method: (§4)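 Female SD rats bearing DMBA-induced, hormone-dependent mammary adenocarcinoma, with at least one tumor >140 mm², were grouped in tens. Dosing was sc per kg body weight: a single dose daily Monday–Thursday and a double dose Friday. Ovariectomy served as the comparison arm. Complete remission was defined as a tumor no longer palpable. Body weight and tumor area changes were also recorded.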

Rattus norvegicus [7] = organism: Rattus norvegicus; assay: Percent unchanged tumor size of DMBA-induced hormone-dependent mammary carcinoma tumors in rats at 2.25 mg; format: functional
Rattus norvegicus [8] = organism: Rattus norvegicus; assay: Complete remission of DMBA-induced hormone-dependent mammary carcinoma tumors in rats at 9 mg; format: functional; summary of the method: as §4
[9] = molecular target: T1, Estrogen receptor (Mus musculus); assay: Inhibitory activity in mouse uterine weight test at 5 ug; format: functional
Summary of the method: (§5)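 Antiuterotrophic (Dorfman) assay in immature 20-day-old female NMRI mice, groups of 10. Uterine growth was stimulated with estrone (0.1 μg) and the test compound was given alongside it, sc daily for 3 days in 0.1 mL olive oil. Uteri were taken 24 h after the last dose. Uterine weight is reported as means ± SD and inhibition as % of the estrone-stimulated response.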

Mus musculus [10] = organism: Mus musculus; assay: Vaginal cornification test in mice at 0.1 ug; predominant cellular component leucocytes (diestrus); format: functional, organism-based
Rattus norvegicus [11] = organism: Rattus norvegicus; assay: Initial tumor number of DMBA-induced hormone-dependent mammary carcinoma in rats at 4.5 mg; format: functional; summary of the method: as §3
Rattus norvegicus [12] = organism: Rattus norvegicus; assay: Progression of DMBA-induced hormone-dependent mammary carcinoma tumors in rats at 9 mg; format: functional
Rattus norvegicus [13] = organism: Rattus norvegicus; assay: Percent change in body weight DMBA-induced hormone-dependent mammary carcinoma tumors in ovariectomised rats after 7 days; format: functional; summary of the method: as §1
[14] = molecular target: T1, Estrogen receptor (Mus musculus); assay: Inhibitory activity in mouse uterine weight test at 0.1 ug; format: functional; summary of the method: as §5
Rattus norvegicus [15] = organism: Rattus norvegicus; assay: Progression of DMBA-induced hormone-dependent mammary carcinoma tumors in ovariectomised rats; format: functional; summary of the method: as §1
Rattus norvegicus [16] = organism: Rattus norvegicus; assay: Partial remission of DMBA-induced hormone-dependent mammary carcinoma tumors in ovariectomised rats; format: functional; summary of the method: as §1
Rattus norvegicus [17] = organism: Rattus norvegicus; assay: Percent unchanged tumor size of DMBA-induced hormone-dependent mammary carcinoma tumors in rats at 9 mg; format: functional
[18] = molecular target: T1, Estrogen receptor (Mus musculus); assay: Estrogenic activity in uterotrophic test in mice at 300 ug; format: functional; summary of the method: as §2
[19] = molecular target: T1, Estrogen receptor (Mus musculus); assay: Estrogenic activity in uterotrophic test in mice at 0 ug; format: functional
Summary of the method: (§6)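 Uterine growth stimulation in immature female NMRI mice, 20 days old (14.5 ± 1.2 g), 10 per group. Test compound in 0.1 mL olive oil was given sc daily for 3 days. Uteri were excised 24 h after the final injection and weighed. Effect is reported as mean ± SD.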

Rattus norvegicus [20] = organism: Rattus norvegicus; assay: Partial remission of DMBA-induced hormone-dependent mammary carcinoma tumors in rats at 4.5 mg; format: functional; summary of the method: as §3
Rattus norvegicus [21] = organism: Rattus norvegicus; assay: Complete remission of DMBA-induced hormone-dependent mammary carcinoma tumors in rats at 4.5 mg; format: functional; summary of the method: as §4
Rattus norvegicus [22] = organism: Rattus norvegicus; assay: Initial tumor number of DMBA-induced hormone-dependent mammary carcinoma in rats at 9 mg; format: functional; summary of the method: as §3
Rattus norvegicus [23] = organism: Rattus norvegicus; assay: Partial remission of DMBA-induced hormone-dependent mammary carcinoma tumors in rats at 9 mg; format: functional; summary of the method: as §3
[24] = molecular target: T1, Estrogen receptor (Mus musculus); assay: Antiestrogenic activity in uterotrophic test in mice at 2.5 ug (experiment 1); format: functional
Summary of the method: (§7)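 Immature female NMRI mice, 20 days old (14.5 ± 1.2 g), randomly grouped 10 per group. Each received a daily sc injection for 3 days of 0.1 mL olive oil solution containing test compound, together with estrone to stimulate uterine growth. Uteri were removed 24 h after the last injection and weighed. Results are reported as % inhibition of the estrone-stimulated uterine weight gain, mean ± SD.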

Mus musculus [25] = organism: Mus musculus; assay: Vaginal cornification test in mice at 25 ug; predominant cellular component leucocytes (diestrus); format: functional, organism-based
[26] = molecular target: T1, Estrogen receptor (Mus musculus); assay: Estrogenic activity in uterotrophic test in mice at 24 ug (experiment 2); format: functional; summary of the method: as §6
[27] = molecular target: T1, Estrogen receptor (Mus musculus); assay: Antiestrogenic activity in uterotrophic test in mice at 0 ug (experiment 2); format: functional; summary of the method: as §7
[28] = molecular target: T1, Estrogen receptor (Mus musculus); assay: Antiestrogenic activity in uterotrophic test in mice at 50 ug (experiment 2); format: functional; summary of the method: as §7
Rattus norvegicus [29] = organism: Rattus norvegicus; assay: Percent change in body weight DMBA-induced hormone-dependent mammary carcinoma tumors in rats at 4 mg for 7 days; format: functional
[30] = molecular target: T1, Estrogen receptor (Mus musculus); assay: Antiestrogenic activity in uterotrophic test in mice at 5 ug (experiment 1); format: functional; summary of the method: as §7
[31] = molecular target: T1, Estrogen receptor (Mus musculus); assay: Estrogenic activity in uterotrophic test in mice at 0.8 ug (experiment 1); format: functional; summary of the method: as §6
Rattus norvegicus [32] = organism: Rattus norvegicus; assay: Final number of DMBA-induced hormone-dependent mammary carcinoma tumors in rats at 1 mg; format: functional
Summary of the method: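 Sprague-Dawley rats carrying DMBA-induced, hormone-dependent mammary adenocarcinoma, at least one tumor >140 mm², were placed in groups of ten. Compounds were given sc, with doses in mg/kg: a single daily dose Monday to Thursday and a double dose on Friday. Ovariectomy served as a comparator group. New tumors arising during the test were counted.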

[33] = molecular target: T1, Estrogen receptor (Mus musculus); assay: Inhibitory activity in mouse uterine weight test at 25 ug (experiment 2); format: functional; summary of the method: as §5
Mus musculus [34] = organism: Mus musculus; assay: Vaginal cornification test in mice at 5 ug; predominant cellular component leucocytes (diestrus); format: functional, organism-based
Summary of the method: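 Female NMRI mice (~15 g) were ovariectomized; castration was confirmed at 10 days by leucocyte smears. Mice were primed with estradiol 3-benzoate 0.2 μg, and only responders showing estrus were kept. Groups of three received sc test compound in 0.1 mL olive oil daily for 3 days. Saline vaginal smears were taken 6, 24, 30, 48 and 54 h after the last dose and scored by Allen-Doisy.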

[35] = molecular target: T1, Estrogen receptor (Mus musculus); assay: Inhibitory activity in mouse uterine weight test at 5 ug (experiment 1); format: functional; summary of the method: as §5
[36] = molecular target: T1, Estrogen receptor (Mus musculus); assay: Antiestrogenic activity in uterotrophic test in mice at 500 ug (experiment 2); format: functional; summary of the method: as §7
Rattus norvegicus [37] = organism: Rattus norvegicus; assay: Percent change in DMBA-induced hormone-dependent mammary carcinoma tumor area at 1 mg after 28 days; format: functional; summary of the method: as §3
Rattus norvegicus [38] = organism: Rattus norvegicus; assay: Partial remission of DMBA-induced hormone-dependent mammary carcinoma tumors in rats at 1 mg; format: functional; summary of the method: as §3

Effect [3]: 13.9
inhibition [9]: 26%
inhibition [14]: 5%
Effect [18]: 28.4
Effect [19]: 11.4
SMILES: CCCC(c1cccc(O)c1)C(CCC)c1cccc(O)c1 (stereo not drawn)
Change (Rattus norvegicus [1]): -99%
Tumors (Rattus norvegicus [2]): 0%
Tumors (Rattus norvegicus [4]): 27%
Change (Rattus norvegicus [5]): 271%
Tumors (Rattus norvegicus [6]): 25%
Tumors (Rattus norvegicus [7]): 13%
Tumors (Rattus norvegicus [8]): 52%
Activity (Mus musculus [10]): inactive
No. of tumors (Rattus norvegicus [11]): 16
Tumors (Rattus norvegicus [12]): 17%
Change (Rattus norvegicus [13]): 3.6%
Tumors (Rattus norvegicus [15]): 0%
Tumors (Rattus norvegicus [16]): 10%
Tumors (Rattus norvegicus [17]): 9%
Tumors (Rattus norvegicus [20]): 14%
Tumors (Rattus norvegicus [21]): 23%
No. of tumors (Rattus norvegicus [22]): 22
Tumors (Rattus norvegicus [23]): 22%

Effect [24]: 29.5
Effect [26]: 18.5
Effect [27]: 10
Effect [28]: 28.3
Effect [30]: 23.5
Effect [31]: 11.8
inhibition [33]: 48%
inhibition [35]: 53%
Effect [36]: 30.9
SMILES: CCC(c1cccc(O)c1)C(CC)c1cccc(O)c1 (stereo in doubt; 20)
Activity (Mus musculus [25]): inactive
Change (Rattus norvegicus [29]): -5.3%
No. of tumors (Rattus norvegicus [32]): 29
Activity (Mus musculus [34]): inactive
Change (Rattus norvegicus [37]): 47%
Tumors (Rattus norvegicus [38]): 15%
